# According to ChEMBL document CHEMBL4837208, “1,2,4-Triazolo[1,5-a]pyrimidines: Efficient one-step synthesis and functionalization as influenza polymerase PA-PB1 interaction disruptors” (Eur J Med Chem, 2021):
# What was measured:
# [1] = Cytotoxicity against MDCK cells assessed as reduction in cell viability incubated for 48 hrs by MTT assay; type: cell-based, Canis lupus familiaris; details: dog
# Procedure, shortened: (§1)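 MDCK cells (2 × 10⁴/well) grown 24 h, then given serial compound dilutions or DMSO in DMEM with 10% FBS for 48 h at 37 °C. MTT (5 mg/mL in PBS) added for 4 h. Lysed overnight with 10% SDS/0.01 N HCl, then OD read at 620 nm. CC50 is the concentration reducing viability by 50%. At least three independent experiments in duplicate.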
# [2] = system: Influenza A virus; experiment: Antiviral activity against Influenza A virus A/PR/8/34(H1N1) infected in MDCK cells assessed as inhibition of plaque formation for 48 hrs by plaque reduction assay; type: functional, organism-based; details: A/Puerto Rico/8/1934(H1N1)
# Procedure, shortened: (§2)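 MDCK monolayers (5 × 10⁵ cells/well, seeded 24 h earlier) washed with serum-free DMEM. Infected with A/PR/8/34 at 40 PFU/well for 1 h at 37 °C, in DMEM with TPCK-trypsin and 0.14% BSA, with compound or DMSO present. Overlay of the same medium plus 1.2% Avicel and compound. At 48 h, fixed with 4% formaldehyde and stained with 0.1% toluidine blue. Plaques counted against DMSO control set at 100%. At least three independent experiments in duplicate.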
# [3] = target: PA/PB1 (Influenza A virus (A/Puerto Rico/8/1934(H1N1)), UniProt P03431+P03433); experiment: Inhibition of Influenza A virus 6 His-tagged PA (239 to 716 residues) expressed in Escherichia coli BL21 pLysS/GST-tagged PB1 (1 to 25 residues) expressed in Escherichia coli protein-protein interaction using 3.3',5,5' tetramethyl benzidine as substrate by ELISA
# Procedure, shortened: (§3)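 Wells coated with 400 ng 6His-PA(239–716), E. coli BL21(DE3)pLysS-expressed, for 3 h at 37 °C, then blocked with 2% BSA/PBS for 1 h. Then 200 ng GST-PB1(1–25), or GST alone as control, added with compound at various concentrations, overnight at room temperature. Bound PB1 detected with HRP-anti-GST antibody (1:4000 in PBS/2% FBS). IC50 is the concentration halving PA–PB1 binding. At least three independent experiments in duplicate.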
# [4] = system: Influenza A virus; experiment: Antiviral activity against Influenza A virus A/PR/8/34(H1N1) infected in MDCK cells assessed as inhibition of viral replication by plaque reduction assay; type: functional, organism-based; details: A/Puerto Rico/8/1934(H1N1); procedure, shortened: as §2
# [5] = Cytotoxicity against MDCK cells assessed as reduction in cell viability by MTT assay; type: cell-based, Canis lupus familiaris; details: dog; procedure, shortened: as §1
# [6] = target: PA/PB1 (Influenza A virus (A/Puerto Rico/8/1934(H1N1)), UniProt P03431+P03433); experiment: Inhibition of Influenza A virus PA-PB1 protein-protein interaction by ELISA; type: protein assay; procedure, shortened: as §3
# [7] = system: SARS-CoV-2; experiment: microbe, parasite or virus in culture; type: functional, organism-based, Vero E6; details: Severe acute respiratory syndrome coronavirus 2, Vero C1008
# [8] = target: RNA-directed RNA polymerase (Influenza A virus (strain A/Puerto Rico/8/1934 H1N1), UniProt P03428+P03431+P03433); experiment: Inhibition of RdRP activity in Influenza A virus A/PR/8/34(H1N1) infected in HEK293T cells incubated for 24 hrs by minireplicon based dual luciferase assay; type: cell-based, Influenza A virus (A/Puerto Rico/8/1934(H1N1))
# Procedure, shortened: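 HEK293T cells (2 × 10⁵/well) plated overnight. Calcium-phosphate transfected with PB1, PB2, PA and NP plasmids (100 ng each), pPolI-Flu-ffLuc reporter (50 ng) and pRL-SV40 (50 ng), with compound or DMSO. Medium replaced at 5 h with compound-containing DMEM. Dual luciferase read at 24 h post-transfection. Firefly normalised to Renilla, with DMSO set at 100% polymerase activity.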
# [9] = Cytotoxicity against African green monkey Vero E6 cells assessed as reduction in cell viability incubated for 1 to 2 hrs by MTS assay; type: cell-based, Vero C1008; details: chlorocebus sabaeus, time 1-2 hrs
# Procedure, shortened: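 Vero E6 cell viability measured by the colorimetric formazan-based MTS assay. Means of duplicate experiments.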
compound,measurement,setting,value
O=C(Nc1nc2nc(-c3ccccc3)cc(O)n2n1)c1ccccc1,CC50 at 48 h,[1],> 250 µM
same,EC50,[2],> 100 µM
same,IC50,[3],21 µM
O=C(Nc1nc2nccc(-c3ccccc3)n2n1)c1ccccc1,CC50 at 48 h,[1],> 250 µM
same,EC50,[2],> 100 µM
same,IC50,[3],> 200 µM
COc1ccc(C(=O)Nc2nc3n(n2)C(c2ccccc2)C=C(C)N3)cc1 (configuration not stated),EC50,[4],> 100 µM
same,CC50,[5],240 µM
same,IC50,[6],171 µM
COc1ccc(C(=O)Nc2nc3nc(-c4ccccc4)cc(C)n3n2)cc1,CC50 at 48 h,[1],> 250 µM
same,EC50,[2],> 100 µM
same,EC50,[7],> 100 µM
CCCOc1ccc(C(=O)Nc2nc3nc(-c4ccccc4)cc(C)n3n2)cc1,CC50 at 48 h,[1],247 µM
same,EC50,[2],> 100 µM
same,EC50,[7],65.3 µM
O=C(Nc1nc2nc(-c3ccccc3)ccn2n1)c1ccccc1,CC50 at 48 h,[1],> 250 µM
same,EC50,[2],> 100 µM
same,IC50,[3],165 µM
Cc1cc(-c2ccccc2)nc2nc(NC(=O)c3ccccc3F)nn12,CC50 at 48 h,[1],> 250 µM
same,EC50,[2],> 100 µM
same,EC50,[7],30.6 µM
Cc1cc(-c2ccccc2)nc2nc(C(=O)Nc3ccccc3C(=O)O)nn12,CC50 at 48 h,[1],> 250 µM
same,EC50,[2],> 100 µM
same,IC50,[3],32 µM
COC(=O)c1ccccc1NC(=O)c1nc2nc(C)cc(-c3ccccc3)n2n1,CC50 at 48 h,[1],> 250 µM
same,EC50,[2],> 80 µM
same,IC50,[3],26.5 µM
Cc1cc(-c2ccccc2)nc2nc(NC(=O)c3ccc(N)cc3)nn12,CC50 at 48 h,[1],> 250 µM
same,EC50,[2],> 100 µM
same,EC50,[7],44 µM
NC(=O)c1ccccc1NC(=O)c1nc2ncc(-c3ccccc3)cn2n1,CC50 at 48 h,[1],> 250 µM
same,EC50,[2],> 100 µM
same,IC50,[3],> 200 µM
Cc1cc(-c2ccccc2)nc2nc(NC(=O)c3ccc([N+](=O)[O-])cc3)nn12,CC50 at 48 h,[1],> 250 µM
same,EC50,[2],> 100 µM
same,EC50,[7],> 100 µM
Cc1cc(-c2ccccc2)n2nc(C(=O)Nc3ccccc3C(=O)O)nc2n1,CC50 at 48 h,[1],> 250 µM
same,EC50,[2],> 100 µM
same,IC50,[3],116 µM
Cc1cc(-c2ccccc2)nc2nc(NC(=O)c3ccc(O)c(O)c3)nn12,CC50 at 48 h,[1],112 µM
same,EC50,[2],> 100 µM
same,EC50,[7],> 100 µM
NC(=O)c1c(NC(=O)c2nc3nccc(-c4ccccc4)n3n2)sc2c1CCCCC2,CC50 at 48 h,[1],> 200 µM
same,EC50,[2],> 60 µM
same,IC50,[3],22 µM
NC(=O)c1c(NC(=O)c2nc3ncc(-c4ccccc4)cn3n2)sc2c1CCCCC2,CC50 at 48 h,[1],100 µM
same,EC50,[2],> 80 µM
same,IC50,[3],35 µM
O=C(Nc1nc2ncc(-c3ccccc3)cn2n1)c1ccccc1,CC50 at 48 h,[1],> 250 µM
same,EC50,[2],> 100 µM
same,IC50,[3],> 200 µM
NC(=O)c1ccccc1NC(=O)c1nc2nccc(-c3ccccc3)n2n1,CC50 at 48 h,[1],> 250 µM
same,EC50,[2],> 100 µM
same,IC50,[3],21 µM
Cc1cc(-c2ccccc2)n2nc(-c3nc4ccccc4c(=O)o3)nc2n1,CC50 at 48 h,[1],> 250 µM
same,EC50,[2],16 µM
same,EC50,[8],21 µM
same,IC50,[3],19.5 µM
Cc1cc(-c2ccccc2)nc2nc(-c3nc4ccccc4c(=O)o3)nn12,CC50 at 48 h,[1],> 200 µM
same,EC50,[2],> 100 µM
same,IC50,[3],123 µM
COC(=O)c1ccccc1NC(=O)c1nc2nc(-c3ccccc3)cc(C)n2n1,CC50 at 48 h,[1],> 250 µM
same,EC50,[2],> 100 µM
same,IC50,[3],22.3 µM
Cc1cc(-c2ccccc2)nc2nc(C(=O)Nc3ccccc3F)nn12,CC50,[9],> 100 µM
same,CC50 at 48 h,[1],> 250 µM
same,EC50,[2],83.8 µM
same,EC50,[7],34.5 µM
N#C[C@@]1(c2ccc3c(N)ncnn23)O[C@H](CO)[C@@H](O)[C@H]1O [GS-441524],EC50,[7],0.89 µM
NC(=O)c1ncn([C@@H]2O[C@H](CO)[C@@H](O)[C@H]2O)n1 [RIBAVIRIN],CC50 at 48 h,[1],> 250 µM
same,EC50,[2],10 µM
same,EC50,[8],16 µM
